# GPR7 antag = GPR7 receptor antagonists, primary screen, cell-based, fluorescence, single concentration; AID 1861, 2009; GPR7-expressing cells, fluorescence antagonist assay; inhibition, % at 4.4 µM; 290,000 tested, 1.1% active; Neuropeptides B/W receptor type 1 (Homo sapiens), P48145; in the data active = inhibition above about 16%, passing the limit was not always enough;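 note: cells stimulated with the agonist NPW; 0% = agonist with vehicle and 100% = vehicle without agonist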
# Target sequence (P48145 whole entry, looked up): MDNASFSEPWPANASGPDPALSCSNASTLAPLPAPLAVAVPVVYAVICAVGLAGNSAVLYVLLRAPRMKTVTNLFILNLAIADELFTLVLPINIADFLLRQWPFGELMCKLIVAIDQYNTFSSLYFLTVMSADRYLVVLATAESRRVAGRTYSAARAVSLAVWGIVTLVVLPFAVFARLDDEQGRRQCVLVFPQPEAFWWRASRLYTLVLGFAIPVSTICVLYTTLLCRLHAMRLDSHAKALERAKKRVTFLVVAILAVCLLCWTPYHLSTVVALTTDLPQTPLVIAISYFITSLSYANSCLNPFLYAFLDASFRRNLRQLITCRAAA
# TAAR1 antagonist = human TAAR1 antagonists, primary screen, Fluo-8 calcium fluorescence, CHO RD-HGA16 cells. Trace amine-associated receptor 1 (Homo sapiens), Q96RJ0. antagonist. inhibition, % at 3 µM. 360,000 tested, 1.5% active;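 active = inhibition above a per-plate cutoff, the mean inhibition of test compounds on that plate plus 3 SD, cut at about 49% in these data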;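 note: 0% = DMSO plus EC80 beta-PEA response and 100% = DMSO alone without agonist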
# Target sequence (Q96RJ0 whole entry, looked up): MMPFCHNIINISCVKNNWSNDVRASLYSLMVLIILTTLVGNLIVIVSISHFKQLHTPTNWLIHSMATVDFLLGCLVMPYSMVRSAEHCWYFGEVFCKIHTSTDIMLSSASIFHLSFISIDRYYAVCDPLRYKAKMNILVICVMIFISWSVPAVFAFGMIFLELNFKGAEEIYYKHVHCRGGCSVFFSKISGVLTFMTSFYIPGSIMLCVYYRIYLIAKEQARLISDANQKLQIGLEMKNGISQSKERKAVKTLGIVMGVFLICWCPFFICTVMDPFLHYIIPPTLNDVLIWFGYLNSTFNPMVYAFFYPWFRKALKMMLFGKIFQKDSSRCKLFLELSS
#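 Test system – hTAAR1-expressing CHO RD-HGA16 cells, Gα16-coupled · Also added – β-PEA at EC80 concentration, post-compound challenge · Compound – 3 µM, single point · Incubation – dye loading 75 min at 37 °C, then 30 min room temperature · Measured by – Fluo-8 intracellular calcium dye fluorescence, real-time kinetic reads · Benchmarks – vehicle and agonist controls · Replicates – singlicate, one well per test compound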
# OX1R antag-1 = OX1R (HCRTR1) antagonists, primary screen, fluorescence, CHO/OX1R cells, Fluo-8 calcium, orexin A. AID 434989, 2010. Orexin/Hypocretin receptor type 1 (Homo sapiens), O43613. Fluo-8 calcium fluorescence. inhibition, % at 5 µM. 330,000 tested, 0.43% active;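 active = inhibition above its plate's threshold, mean inhibition of all tested compounds on the plate plus 3 SD, cut at about 37% in these data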;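 note: 0% = orexin A challenge wells and 100% = SB-334867-A antagonist wells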
# OX1R antag-2 = antagonists of human orexin 1 receptor (OX1R) | 330,000 tested, 1.8% active | inhibition, % at 6.6 µM | Orexin/Hypocretin receptor type 1 (Homo sapiens), O43613 | OX1R-expressing cells, FRET antagonist read-out; in the data active = inhibition mostly above about 38%, no sharp cut-off; inactive = mostly below about 40%;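 note: 0% = agonist challenge alone and 100% = reference antagonist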
# TAAR1 ag = human TAAR1 agonists, primary screen, Fluo-8 calcium fluorescence, CHO RD-HGA16 cells | Trace amine-associated receptor 1 (Homo sapiens), Q96RJ0 | vehicle wells 0%, saturating PEA agonist 100% | 360,000 tested, 0.99% active | AID 624467, 2012 | activation, % at 3 µM;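 active = activation above the mean activation of all test compounds in the run plus 3 SD, cut at about 38% in these data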
#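 Test system: RD-HGA16 (CHO) cells co-expressing Gα16 and hTAAR1 / Benchmarks: DMSO vehicle as 0%, PEA at EC100 as 100% / Repeats: no replicates (n 1) / Measure: % activation from peak over basal fluorescence ratio, DMSO-to-PEA scaled / Timing: 17-24 h plating, Fluo-8 75 min 37 °C, 30 min RT / Technique: kinetic Fluo-8 calcium fluorescence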
# CHO parental Ca = ATP-evoked calcium signal inhibitors, parental CHO, primary screen, counter-screen for OX1R antagonist project, cell-based, fluorescence, Fluo-8 calcium dye; parental CHO-K1, ATP-induced calcium, Fluo-8 fluorescence; inhibition, % at 5.6 µM; 330,000 tested, 0.63% active; AID 463079, 2010;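 active = inhibition above that plate's mean sample inhibition plus 3 SD, cut at about 26% in these data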;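 note: 0% = ATP-challenged DMSO wells and 100% = DMSO wells without ATP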
#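 material = parental CHO cells | also added = ATP as calcium-mobilizing challenge | dosing = single point at 5.6 µM | detection = intracellular calcium via Fluo-8 no-wash fluorescent dye | read-out = % inhibition | benchmarks = low control ATP plus DMSO, high control DMSO only | repeats = one well per compound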
# Active calls of the source: *; · = no result shown. In the library only some 4.6% were active in any assay of this set; here they are far more common.
SMILES,GPR7 antag,TAAR1 antagonist,OX1R antag-1,OX1R antag-2,TAAR1 ag,CHO parental Ca
O=C(Nc1cc(Cl)ccc1-n1cncn1)c1ccc([N+](=O)[O-])o1,·,-20,-24,48*,3,-9
COc1ccc(-c2c(C(=O)c3ccccc3)[nH]c(N)c2C(=O)NCCc2c[nH]c3ccccc23)cc1,·,23,·,·,4,·
Cc1ccc(S(=O)(=O)Nc2ccccc2C(=O)Nc2nc(-c3ccc(F)cc3)cs2)cc1,18,75*,52*,67*,4,26
CCOC(=O)N[C@H](C(=O)N1CCC[C@H]1C(=O)NC1CCCC1)c1ccccc1,·,-19,·,·,1,·
Cc1ccc(N=C2NC(=O)/C(=C\c3cccs3)S2)cc1C,7,24,-22,57*,-1,-28
CCCCCc1c(CC)ncn1CCc1ccccc1OC,·,53*,·,·,48*,·
Cc1ccccc1NS(=O)(=O)c1ccc(NC(=O)CSCc2ccc(Br)cc2)cc1,18,28,15,23,25,31*
N/C(=N\OC(=O)c1ccc([N+](=O)[O-])cc1Cl)c1ccccn1,-6,-24,-28,54*,1,-16
CCOc1ccccc1N1CCN(C(=O)c2cc(S(=O)(=O)N3CCCCC3)ccc2C)CC1,·,55*,-16,-4,28,-23
CC1(C(=O)NCc2ccccc2)CN(S(C)(=O)=O)CC(=O)N1CCc1ccc(O)cc1 (stereo unspecified),·,-1,·,·,5,·
COc1ccc(CNC(=O)c2ccc3ccccc3n2)cc1OC,15,8,9,52*,4,45*
COc1ccc(CCNC(=O)COc2ccc(S(=O)(=O)N3CCOCC3)cc2)cc1,-2,9,10,7,1,-3
Cc1[nH]c2ccccc2c1/C=N/NC(=O)c1cc(C(C)(C)C)[nH]n1,-3,5,-15,38*,1,-6
Cc1[nH][nH]c(=O)c1C(c1ccc(-c2ccc(F)cc2)o1)c1c(C)[nH][nH]c1=O,0,-10,-10,18,2,-7
OCC[C@@H]1C[C@H](O)[C@@H](O)[C@@]2(OCc3ccc4ccccc4c32)O1,·,-1,·,·,0,·
COc1ccc(Cl)cc1NC(=O)C1CC(c2ccccc2O)=NO1 (stereo unspecified),5,-9,-4,11,1,0
COc1ccc(C(C)(C)C)cc1NC(=O)OC[C@@H]1CSCCS(=O)(=O)N1,·,-11,·,·,5,·
COc1ccccc1NNC(=O)c1cc(C(C)(C)C)nn1Cc1ccccc1,-12,49*,-26,55,3,-13
Cc1ccc(C(C)C)c(OCCN)c1,0,-2,-1,0,38*,-6
O=C(Cc1ccccc1)Nn1c(O)c(/C=C2\C=Nc3ccccc32)sc1=S,0,54*,21,43,22,4
COc1cccc(N=Nc2c(=O)[nH]n3c(C)cc(C)nc23)c1,12,-19,-13,64*,0,-7
Cc1ccc2c(c1)C1CN(C)CCC1N2Sc1ccccc1[N+](=O)[O-] (stereo unspecified),19,-2,-21,1,40*,-9
CCCSc1nnc2nc3c(nn12)c1ccccc1n3C,-2,-22,2,66*,-3,1
C[C@H](O)[C@@H]1C(=O)N2CCc3ccc(-c4cccc(F)c4)cc3[C@@H]2C[C@@H]1N(C)C(=O)Nc1ccccc1,·,1,·,·,1,·
O=C(CC[C@H]1O[C@@H](n2ccc(=O)[nH]c2=O)[C@H](O)[C@@H]1O)N[C@H](Cc1ccccc1)C(=O)NCC1CCCCC1,·,1,·,·,0,·
SMILES,GPR7 antag,TAAR1 antagonist,OX1R antag-1,OX1R antag-2,TAAR1 ag,CHO parental Ca
Cc1cc(C(=O)O)ccc1N=Cc1c(O)ccc2ccccc12,-9,-6,0,-6,16,-5
COc1ccc(NC(=O)c2ccc3[nH]c(C)c(C)c3c2)c(OC)c1,7,0,19,50*,2,-7
O=C(CSc1nnc2n1CCCN2)c1ccc([N+](=O)[O-])cc1,-1,-12,-15,51*,1,-21
Cc1ccc(C(C)(C)C)cc1S(=O)(=O)Nc1cccc(C(=O)N2CCN(c3ccccn3)CC2)c1,·,61*,·,·,15,·
CCCCCCCCN1C(=O)[C@H](CC(=O)NCc2cccc3ccccc23)C[C@@]2(C(=O)OC)CC(C)(C)CC=C12,·,-31,·,·,5,·
COc1ccc(C(=O)Nc2ccccc2C(=O)O)cc1Cl,6,-32,-2,18,15,3
O=C(Nc1ccc2nc(-c3cccs3)c(-c3cccs3)nc2c1)NC1CC1,4,32,-7,58*,36,4
CN(C(=O)COC(=O)c1cccc(S(=O)(=O)N2CCCCCC2)c1)c1ccccc1,·,-15,·,·,6,·
CNc1nc(NCCCN2CCCC2=O)c2sccc2n1,·,17,·,·,26,·
COC(=O)c1ccc(NC(=O)Nc2ccc(F)cc2F)cc1,12,-2,-31,26,17,2
Cc1ccnc(NC(=O)c2cc([N+](=O)[O-])cc([N+](=O)[O-])c2)c1,-12,10,-17,17,5,-7
Cc1ccc(S(=O)(=O)N2CCC(C(=O)NCCN3CCOCC3)CC2)cc1,·,-15,·,·,2,·
COc1ccc2c(c1)c1nnc(SC)nc1n2C,-2,5,-1,48*,20,-8
CC(C)CN1C(=O)CSCC1(C)C(=O)NCc1ccccc1 (stereo unspecified),·,-9,·,·,3,·
O=C(COC(=O)c1ccc2ncsc2c1)Nc1ccc(OC(F)(F)F)cc1,·,-3,37*,-5,2,25
CCCOc1nc2c(c(=O)n(C)c(=O)n2C)n1Cc1cccc2ccccc12,-9,12,68*,15,25,39*
Cc1ccc(C(=O)Nc2ccccc2C(=O)NC(Cc2ccccc2)C(=O)O)cc1 (stereo unspecified),9,7,-5,7,2,-11
CCCCNC(=O)C1(C)CCC(=O)N1C1CC1 (stereo unspecified),·,-5,·,·,2,·

# Assay outcomes: PubChem BioAssay, The Scripps Research Institute Molecular Screening Center
